Tests used:
[1] = test system: Staphylococcus aureus; test: Potentiation of vancomycin-mediated reduction in CFU per biofilm of Staphylococcus aureus Mu50 preincubated for 20 hrs followed by vancomycin addition measured after 24 hrs; type: functional, organism-based
How it was run: (§1)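 Inoculum: overnight MH culture resuspended in 2× MH at OD590 0.2. Analogue present during 4 h adhesion at 37 °C, then after a saline wash for 20 h more at 37 °C. Biofilms then rinsed and exposed to vancomycin (20 μg/ml) alone in saline for 24 h at 37 °C. Line 5 uses analogue at 100 μM; line 4 uses lower concentrations, with EC50 as the level doubling vancomycin killing. CFU/biofilm counted by plating after vortex/sonication, as % reduction vs untreated control. n ≥ 9.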

[2] = test system: Staphylococcus aureus; test: Potentiation of vancomycin-mediated reduction in CFU per biofilm of Staphylococcus aureus Mu50 after 24 hrs; type: functional, organism-based; conditions: Mu50, 24 h
[3] = test system: Staphylococcus aureus; test: Potentiation of vancomycin-mediated reduction in CFU per biofilm of Staphylococcus aureus Mu50 at 100 uM after 24 hrs (reference value: 30 +/- 14%); type: functional; set-up: scale not given: the % may be the effect or the level left
[4] = test system: Staphylococcus aureus; test: Potentiation of vancomycin-mediated reduction in CFU per biofilm of Staphylococcus aureus Mu50 preincubated with compound at 100 uM for 20 hrs followed by vancomycin addition measured after 24 hrs (reference value: 30 +/- 14%); type: functional; set-up: scale not given: the % may be the effect or the level left; how it was run: as §1
[5] = test system: Staphylococcus aureus; test: Growth inhibition of Staphylococcus aureus Mu50 after 20 hrs by broth microdilution method; type: organism-based; conditions: in vitro
How it was run: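 S. aureus Mu50 grown in Mueller–Hinton broth at 37 °C, aerobic; MICs determined in triplicate in flat-bottom 96-well microtiter plates following an earlier published method.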

| SMILES | EC50 [1] [µM] | EC50 [2] [µM] | Activity [3] [%] | Activity [4] [%] | MIC [5] [µM] |
| --- | --- | --- | --- | --- | --- |
| O=C(NC[C@]1(O)CO[C@H](CNC(=O)c2ccccc2Cl)[C@H]1O)c1ccccc1 | 0.389 | 0.389 |  |  |  |
| O=C(NC[C@]1(O)CO[C@H](CNS(=O)(=O)C(F)(F)F)[C@H]1O)c1ccccc1 |  |  | 57 | 71 | > 500 |
| O=C(NC[C@@H]1OC[C@@](O)(CNC(=O)c2ccccc2)[C@@H]1O)c1ccccc1 | 224 | > 250 | 44 | 48 | > 500 |
| O=C(NC[C@]1(O)CO[C@H](CNS(=O)(=O)c2ccc(-c3ccccc3)cc2)[C@H]1O)c1ccccc1 |  |  | 83 | 84 | > 500 |
| O=C(NC[C@]1(O)CO[C@H](Cn2cc(-c3ccccc3)nn2)[C@H]1O)c1ccccc1 |  |  | 66 | 46 | > 500 |
| O=C(NC[C@]1(O)CO[C@H](CNC(=S)Nc2ccccc2)[C@H]1O)c1ccccc1 |  |  | 73 | 80 | > 500 |
| O=C(NC[C@H]1OC[C@@](O)(CNC(=O)c2ccccc2)[C@@H]1O)c1ccccc1 | 97 | 124 | 65 | 66 | > 500 |
| CS(=O)(=O)NC[C@H]1OC[C@@](O)(CNC(=O)c2ccccc2)[C@@H]1O |  |  | 62 | 69 | > 500 |
| O=C(NC[C@]1(O)CO[C@H](CNC(=O)c2ccccc2OC(F)(F)F)[C@H]1O)c1ccccc1 | 26.4 | 56.7 | 69 | 78 | > 500 |
| O=C(NC[C@]1(O)CO[C@H](CNCc2ccccc2)[C@H]1O)c1ccccc1 | 41.2 | 45.1 | 78 | 81 | > 500 |
| CN(C[C@H]1OC[C@@](O)(CNC(=O)c2ccccc2)[C@@H]1O)C(=O)c1ccccc1 | 8.5 | 24.3 | 90 | 94 | > 500 |
| O=C(NC[C@]1(O)CO[C@H](CNC(=O)c2ccccc2OC(F)F)[C@H]1O)c1ccccc1 | 31 | 25.7 | 78 | 81 | > 500 |
| O=C(NC[C@]1(O)CO[C@H](CNC(=O)c2ccccc2I)[C@H]1O)c1ccccc1 | 1.9 | 20.4 | 84 | 96 | > 500 |
| CC(C)S(=O)(=O)NC[C@H]1OC[C@@](O)(CNC(=O)c2ccccc2)[C@@H]1O |  |  | 67 | 72 | > 500 |
| Cc1ccc(S(=O)(=O)NC[C@H]2OC[C@@](O)(CNC(=O)c3ccccc3)[C@@H]2O)cc1 |  |  | 74 | 83 | > 500 |
| O=C(NC[C@]1(O)CO[C@H](CN2Cc3ccccc3C2=O)[C@H]1O)c1ccccc1 | 57.7 | 60.2 | 70 | 75 | > 500 |
| CCS(=O)(=O)NC[C@H]1OC[C@@](O)(CNC(=O)c2ccccc2)[C@@H]1O |  |  | 47 | 49 | > 500 |
| O=C(NC[C@]1(O)CO[C@H](Cn2nncc2-c2ccccc2)[C@H]1O)c1ccccc1 |  |  | 26 | 53 | > 500 |
| O=C(NC[C@]1(O)CO[C@H](CNS(=O)(=O)c2ccccc2)[C@H]1O)c1ccccc1 |  |  | 69 | 78 | > 500 |
| O=C(NC[C@H]1OC[C@@](O)(CNC(=O)c2ccccc2)[C@@H]1O)Nc1ccccc1 |  |  | 81 | 76 | > 500 |
| O=C(NC[C@]1(O)CO[C@H](CNS(=O)(=O)c2ccccc2Cl)[C@H]1O)c1ccccc1 |  |  | 73 | 65 | > 500 |
| O=C(NC[C@]1(O)CO[C@H](CNS(=O)(=O)c2ccc(Cl)cc2)[C@H]1O)c1ccccc1 | 23.5 | 27.8 | 85 | 86 | > 500 |
| O=C(NC[C@]1(O)CO[C@H](CNC(=O)c2ccccc2Br)[C@H]1O)c1ccccc1 | 9.8 | 19.7 | 82 | 96 | > 500 |
| O=C(OC[C@H]1OC(O)[C@@](O)(COC(=O)c2cc(O)c(O)c(O)c2)[C@@H]1O)c1cc(O)c(O)c(O)c1 (stereo partly drawn) [HAMAMELITANNIN] | 146 | 165 | 57 | 57 | > 500 |
